≈ marks a conversion by molar mass, not a printed value. Calls of active or inactive are those of the source. The rule behind the calls is not given here.
Legend:
[1] = tested on: Candida albicans; assay: Antifungal activity against fluconazole-sensitive Candida albicans SC5314 assessed as cell membrane damage at 8 ug/ml after 8 hrs by TEM analysis; assay type: functional, organism-based
Outline: (§1)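 Transmission electron microscopy of C. albicans SC5314 cells exposed to 8 μg/mL drug for 8 h; untreated cells as reference; cell wall, membrane, cytoplasm and vacuole morphology inspected.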

[2] = tested on: Candida albicans; assay: Antifungal activity against fluconazole-sensitive Candida albicans SC5314 assessed as abnormal cell shape at 8 ug/ml after 8 hrs by TEM analysis; assay type: functional, organism-based; outline: as §1
[3] = tested on: Candida albicans; assay: Antifungal activity against fluconazole-sensitive Candida albicans SC5314 assessed as change in ergosterol composition at 8 ug/ml after 24 hrs by GC-MS analysis (reference value: 90%); assay type: functional
Outline: (§2)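 C. albicans SC5314 exposed to 8 μg/mL for 24 h, sterols analysed by GC-MS with cholesterol internal standard; each sterol expressed as % of total sterol fraction versus no-drug control; average of three independent experiments.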

[4] = tested on: Candida albicans; assay: Antifungal activity against fluconazole-sensitive Candida albicans SC5314 assessed as change in obtusifoliol composition at 8 ug/ml after 24 hrs by GC-MS analysis relative to control; assay type: functional; outline: as §2
[5] = tested on: Candida albicans; assay: Antifungal activity against fluconazole-sensitive Candida albicans SC5314 assessed as change in lanosterol composition at 8 ug/ml after 24 hrs by GC-MS analysis (reference value: 1.5%); assay type: functional; outline: as §2
[6] = tested on: Candida albicans; assay: Antifungal activity against fluconazole-sensitive Candida albicans SC5314 assessed as change in eburicol composition at 8 ug/ml after 24 hrs by GC-MS analysis relative to control; assay type: functional; outline: as §2
[7] = tested on: Candida albicans; assay: Antifungal activity against fluconazole-sensitive Candida albicans SC5314 assessed as change in sterol composition at 8 ug/ml after 24 hrs by GC-MS analysis (reference value: 8.5%); assay type: functional; outline: as §2
[8] = tested on: Candida tropicalis; assay: Antifungal activity against Candida tropicalis after 7 days by serial dilution method; assay type: functional; settings: 168 h
[9] = tested on: Pichia kudriavzevii; assay: Antifungal activity against Candida krusei 0710397 after 7 days by serial dilution method; assay type: functional; settings: Pichia kudriavzevii, 0710397, 168 h
[10] = tested on: Candida albicans; assay: Antifungal activity against fluconazole-sensitive Candida albicans SC5314 after 24 hrs by serial dilution method; assay type: functional; settings: SC5314, 24 h
[11] = tested on: Candida parapsilosis; assay: Antifungal activity against Candida parapsilosis ATCC 22019 after 24 hrs by serial dilution method; assay type: functional; settings: Lodderomyces parapsilosis, ATCC 22019, 24 h
[12] = tested on: Cryptococcus neoformans; assay: Antifungal activity against Cryptococcus neoformans 32609 after 72 hrs by serial dilution method; assay type: functional; settings: Cryptococcus neoformans, 32609, 72 h
[13] = tested on: Nakaseomyces glabratus; assay: Antifungal activity against Candida glabrata 537 after 24 hrs by serial dilution method; assay type: functional; settings: Nakaseomyces glabratus, 537, 24 h
[14] = tested on: Aspergillus fumigatus; assay: Antifungal activity against Aspergillus fumigatus 07544 after 7 days by serial dilution method; assay type: functional; settings: Aspergillus fumigatus, 07544, 168 h
[15] = tested on: Trichophyton rubrum; assay: Antifungal activity against Trichophyton rubrum Cmccftla after 7 days by serial dilution method; assay type: functional; settings: 168 h
[16] = tested on: Nannizzia gypsea; assay: Antifungal activity against Microsporum gypseum Cmccfmza after 7 days by serial dilution method; assay type: functional; settings: 168 h
[17] = tested on: Candida albicans; assay: Fungicidal activity against fluconazole-sensitive Candida albicans SC5314 at 32 ug/ml after 12 to 48 hrs; assay type: functional, organism-based
Outline: (§3)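 Time-kill: C. albicans (SC5314 or 103) inoculated at 10^5 CFU/mL, untreated or with drug (2–32 μg/mL; fluconazole 32 μg/mL reference); CFU/mL counted after 0, 12, 24 and 48 h.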

[18] = tested on: Candida albicans; assay: Fungicidal activity against fluconazole-sensitive Candida albicans SC5314 assessed as reduction in fungi density after 24 hrs; assay type: functional, organism-based; outline: as §3
[19] = tested on: Candida albicans; assay: Antifungal activity against fluconazole-resistant Candida albicans 103 after 24 hrs by serial dilution method; assay type: functional; settings: Candida albicans, 103, 24 h
[20] = tested on: Candida albicans; assay: Inhibition of biofilm formation of fluconazole-sensitive Candida albicans SC5314 at 64 ug/ml after 48 hrs by XTT assay relative to control; assay type: functional
Outline: (§4)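 Biofilm formation by C. albicans SC5314 or 103 in presence of 2–64 μg/mL drug (fluconazole 64 μg/mL reference); quantified by XTT reduction as % of blank control; mean ± standard deviation of three independent experiments, ANOVA and Student t test.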

[21] = tested on: Candida albicans; assay: Inhibition of biofilm formation of fluconazole-resistant Candida albicans 103 at 64 ug/ml after 48 hrs by XTT assay; assay type: functional, organism-based; outline: as §4
[22] = tested on: Candida albicans; assay: Inhibition of hyphal growth of fluconazole-sensitive Candida albicans SC5314 at 8 ug/ml after 16 hrs by light microscopic analysis; assay type: functional, organism-based
Outline: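 C. albicans SC5314 incubated in RPMI 1640 liquid medium at 37 °C for 16 h with or without drug (2–8 μg/mL); hyphal, pseudohyphal or yeast morphology scored microscopically against blank control.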

[23] = tested on: Candida albicans; assay: Antifungal activity against fluconazole-resistant Candida albicans 100 after 24 hrs by serial dilution method; assay type: functional; settings: Candida albicans, 100, 24 h
[24] = tested on: Candida albicans; assay: Antifungal activity against fluconazole-resistant Candida albicans 07109 after 24 hrs by serial dilution method; assay type: functional; settings: Candida albicans, 07109, 24 h
[25] = tested on: Candida albicans; assay: Antifungal activity against fluconazole-resistant Candida albicans 805 after 24 hrs by serial dilution method; assay type: functional; settings: Candida albicans, 805, 24 h

**Q.** How did the Activity [1] turn out when `OC(Cn1cncn1)(Cn1cncn1)c1ccc(F)cc1F` [FLUCONAZOLE] was run?
**A.** Active

**Q.** What about the Activity [2] of the same molecule?
**A.** Active

**Q.** What about the Activity [3] of the same molecule?
**A.** 0.6%

**Q.** And the Activity [4]?
**A.** 6.5%

**Q.** What about the Activity [5] of the same molecule?
**A.** 5.9%

**Q.** And the Activity [6]?
**A.** 82.2%

**Q.** And the Activity [7]?
**A.** 4.8%

**Q.** What about the MIC80 [8] of the same molecule?
**A.** 1 µg/mL (≈ 3.27 µM)

**Q.** What about the MIC80 [9] of the same molecule?
**A.** 4 µg/mL (≈ 13.1 µM)

**Q.** What about the MIC80 [10] of the same molecule?
**A.** 0.5 µg/mL (≈ 1.63 µM)

**Q.** What about the MIC80 [11] of the same molecule?
**A.** 2 µg/mL (≈ 6.53 µM)

**Q.** And the MIC80 [12]?
**A.** 2 µg/mL (≈ 6.53 µM)

**Q.** What about the MIC80 [13] of the same molecule?
**A.** 0.5 µg/mL (≈ 1.63 µM)

**Q.** And the MIC80 [14]?
**A.** > 64 µg/mL

**Q.** And the MIC80 [15]?
**A.** 4 µg/mL (≈ 13.1 µM)

**Q.** And the MIC80 [16]?
**A.** 1 µg/mL (≈ 3.27 µM)

**Q.** And the Activity [17]?
**A.** Active

**Q.** What about the Activity [18] of the same molecule?
**A.** inactive

**Q.** And the MIC80 [19]?
**A.** 4 µg/mL (≈ 13.1 µM)

**Q.** What about the inhibition [20] of the same molecule?
**A.** inactive

**Q.** What about the inhibition [21] of the same molecule?
**A.** inactive

**Q.** And the “growth inhibition (GI)” value [22]?
**A.** inactive

**Q.** And the MIC80 [23]?
**A.** > 1020 µg/mL

**Q.** And the MIC80 [24]?
**A.** > 1020 µg/mL

**Q.** And the MIC80 [25]?
**A.** > 1020 µg/mL

**Q.** For `Cc1ccc2c(c1)[C@@H]1CN(C)CC[C@@H]1N2C(=O)c1ccc2ccccc2c1`, which MIC80 [10] is on record?
**A.** 32 µg/mL (≈ 89.8 µM)

**Q.** What about the MIC80 [11] of the same molecule?
**A.** 16 µg/mL (≈ 44.9 µM)

**Q.** What about the MIC80 [12] of the same molecule?
**A.** 8 µg/mL (≈ 22.4 µM)

**Q.** What about the MIC80 [13] of the same molecule?
**A.** > 64 µg/mL

**Q.** What about the MIC80 [14] of the same molecule?
**A.** > 64 µg/mL

**Q.** And the MIC80 [15]?
**A.** 16 µg/mL (≈ 44.9 µM)

**Q.** And the MIC80 [16]?
**A.** 32 µg/mL (≈ 89.8 µM)

**Q.** What about the Activity [17] of the same molecule?
**A.** Active

Source: ChEMBL document CHEMBL3286225, “Novel carboline derivatives as potent antifungal lead compounds: design, synthesis, and biological evaluation” (ACS Med Chem Lett, 2014)
